Folding enthalpy and Tm data for 37 sequences are collected here from the array DNA melting data of Ke et al. (doi:10.1101/2024.01.08.574731).

A short description of data set [1]: folding enthalpy; higher = less favourable; fluorescence melt of hairpins on a sequencing array, two-state fit. The following applies: sodium 0.088 M. The method in brief: (§1)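 Melting temperature and folding enthalpy were derived from bootstrapped two-state fits. The fitted temperatures were raised by 9.35 °C to agree with UV melts, and four replicates were combined by inverse variance. The underlying data were Cy3 fluorescence images of library hairpins, with annealed Cy3 and quencher oligos, on a sequenced MiSeq flow cell in 50 mM Na-HEPES pH 8.0, 25 mM NaCl, taken in 2.5 °C steps up to 60 °C, normalised to pre-quench Cy3 and to control constructs.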

Data set [2] in a line: melting temperature; fluorescence melt of hairpins on a sequencing array, two-state fit, raised by 9.35 °C to match UV melts. Conditions: sodium 0.088 M. In short, it runs like this: as §1

On to GCACAACGAAAGTTTGC (((.(((....)))))), for which the folding enthalpy in data set [1] was -107 kJ/mol. For the same sequence, the Tm in data set [2] came out at 44.5 °C.

As to GCACAACGAAAGTTTTGC (((.(((....))).))), in data set [1], the folding enthalpy was -158 kJ/mol. The Tm in data set [2] is 46.9 °C.

With GCACAAGAAATTGTGC ((((((....)))))), the folding enthalpy in data set [1] was -151 kJ/mol. Further, the Tm in data set [2] came out at 57.3 °C.

Consider GCACAAGGAAACTTATGC (((.(((....))).))), for which the folding enthalpy in data set [1] was -78.1 kJ/mol. In data set [2], the Tm was 29.4 °C.

Take GCACAAGGAAACTTGCGC ((.((((....)))).)): the folding enthalpy in data set [1] is -159 kJ/mol. Moreover, in data set [2], the Tm was determined as 48.4 °C.

In the case of GCACACCCGAAAGGGTGC (((..(((....)))))), the folding enthalpy in data set [1] is -24.9 kJ/mol. The Tm in data set [2] came out at 38.6 °C.

As for GCACACGAAAGTGATTGC ((((((....)))..))), in data set [1], the folding enthalpy was -77.5 kJ/mol. Also, the Tm in data set [2] was determined as 39.8 °C.

On to GCACACGAAAGTGTTGC ((((((....))).))), for which the folding enthalpy in data set [1] is -136 kJ/mol. For the same sequence, the Tm in data set [2] is 53.8 °C.

As for GCACACGGAAACGCATGC (((..((....))..))), the folding enthalpy in data set [1] is -53.3 kJ/mol. Moreover, the Tm in data set [2] is 26.4 °C.

With GCACACGGAAACGCGTGC ((((.((....)).)))), the folding enthalpy in data set [1] was -198 kJ/mol. Besides, the Tm in data set [2] came out at 57 °C.

On to GCACACGGAAACGTGCGC ((.((((....)))).)), for which the folding enthalpy in data set [1] was -177 kJ/mol. The Tm in data set [2] was 60.5 °C.

Regarding GCACAGCGAAAGCAGGGC ((.(.((....)).).)), in data set [1], the folding enthalpy is -108 kJ/mol. The Tm in data set [2] is 62.5 °C.

Take GCACAGCGAAAGCCGGGC ((.(.((....)).).)): the folding enthalpy in data set [1] is -93.7 kJ/mol. For the same sequence, the Tm in data set [2] was determined as 55.7 °C.

Take GCACAGCGAAAGCCTTGC (((..((....))..))): in data set [1], the folding enthalpy was -36.9 kJ/mol. Also, in data set [2], the Tm was 39 °C.

For the sequence GCACAGCGAAAGCGATGC (((..((....))..))), the folding enthalpy in data set [1] is -65.9 kJ/mol. Also, in data set [2], the Tm was found to be 51.6 °C.

Consider GCACAGCGAAAGCTAAGC ((..(((....)))..)), for which, in data set [1], the folding enthalpy is -50.7 kJ/mol. In addition, in data set [2], the Tm was 40.4 °C.

Turning to GCACAGCGAAAGCTCAGC ((..(((....)))..)), in data set [1], the folding enthalpy was -44 kJ/mol. In addition, in data set [2], the Tm is 33.9 °C.

Take GCACAGCGAAAGCTCTGC (((.(((....))).))): the folding enthalpy in data set [1] was -107 kJ/mol. In addition, in data set [2], the Tm is 40.6 °C.

For GCACATACGAAAGTATGC (((..(((....)))))), in data set [1], the folding enthalpy was -41.5 kJ/mol. The Tm in data set [2] stood at 35.4 °C.

For the sequence GCACATCGAAAGATTTGC (((.(((....))).))), the folding enthalpy in data set [1] is -151 kJ/mol. Also, the Tm in data set [2] was 45.2 °C.

As for GCACCAGGAAACTGATGC (((.(((....))).))), in data set [1], the folding enthalpy was -120 kJ/mol. For the same sequence, in data set [2], the Tm was found to be 45 °C.

On to GCACCCGAAAGGGATTGC ((((((....)))..))), for which the folding enthalpy in data set [1] was -75.4 kJ/mol. Moreover, the Tm in data set [2] is 42.3 °C.

For the sequence GCACCCGAAAGGGCTTGC ((((((....)))..))), the folding enthalpy in data set [1] is -62.3 kJ/mol. The Tm in data set [2] turned out to be 46.6 °C.

As to GCACCCGAAAGGGGATGC ((((((....)))..))), the folding enthalpy in data set [1] was -82 kJ/mol. Besides, the Tm in data set [2] was 50.8 °C.

Turning to GCACCCGGAAACGAGCGC ((.(.((....)).).)), in data set [1], the folding enthalpy is -122 kJ/mol. For the same sequence, the Tm in data set [2] was determined as 34.7 °C.

As to GCACCCGGAAACGGACGC ((..(((....)))..)), the folding enthalpy in data set [1] was -81.9 kJ/mol. For the same sequence, the Tm in data set [2] is 38.7 °C.

Regarding GCACCGACGAAAGTCTGC (((..(((....)))))), the folding enthalpy in data set [1] is -69.8 kJ/mol. The Tm in data set [2] was determined as 35.3 °C.

On to GCACCGCGAAAGCCATGC (((..((....))..))), for which the folding enthalpy in data set [1] is -41 kJ/mol. In addition, in data set [2], the Tm came to 28.6 °C.

Regarding GCACCGCGAAAGCGTAGC ((..(((....)))..)), the folding enthalpy in data set [1] is -51.4 kJ/mol. Moreover, the Tm in data set [2] turned out to be 41.2 °C.

In the case of GCACCGCGAAAGCGTGGC ((..(((....)))..)), the folding enthalpy in data set [1] was -69.1 kJ/mol. Besides, the Tm in data set [2] amounted to 56.1 °C.

With GCACCGCGAAAGCGTTGC (((.(((....))).))), the folding enthalpy in data set [1] is -178 kJ/mol. Besides, in data set [2], the Tm is 56.3 °C.

For the sequence GCACCGCGAAAGCTATGC (((..((....))..))), the folding enthalpy in data set [1] was -53.6 kJ/mol. Besides, in data set [2], the Tm came to 31.1 °C.

Take GCACCGCGAAAGCTGTGC ((((.((....)).)))): the folding enthalpy in data set [1] is -134 kJ/mol. Further, in data set [2], the Tm came out at 66.2 °C.

As for GCACCGGGAAACCGGCGC ((.((((....)))).)), in data set [1], the folding enthalpy is -173 kJ/mol. Moreover, the Tm in data set [2] was 59.6 °C.

With GCACCGGGAAACTGGTGC (((((.(....).))))), in data set [1], the folding enthalpy is -171 kJ/mol. Moreover, the Tm in data set [2] turned out to be 61.2 °C.

With GCACCTGCGAAAGCATGC (((..(((....)))))), the folding enthalpy in data set [1] was -38.3 kJ/mol. Also, in data set [2], the Tm was 33.6 °C.

As to GCACCTGGAAACAGACGC ((..(((....)))..)), the folding enthalpy in data set [1] was -64.1 kJ/mol. Besides, the Tm in data set [2] was 29.2 °C.
